In ChEMBL document CHEMBL4342467, “Discovery of a Novel Dual-Target Inhibitor of ERK1 and ERK5 That Induces Regulated Cell Death to Overcome Compensatory Mechanism in Specific Tumor Types” (J Med Chem, 2020):
Calls of active or inactive are those of the source. No cut-off for these calls is given here.

Key:
[1] = system: MKN-74; test: Antitumor activity against human MKN74 cells xenografted in BALB/c mouse assessed as reduction in Ki-67 positive cells at 50 mg/kg, po administered once daily for 16 days measured post-last dose by immunohistochemical analysis; type: functional, organism-based
Procedure, shortened: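 Tumors excised from control and 50 mg/kg p.o.-treated xenograft mice were immunostained for Ki-67, p-ERK1/2 and p-ERK5. Positive-cell percentage quantified and compared with control.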

[2] = system: HL-60; test: Antitumor activity against human HL60 cells xenografted in BALB/c mouse assessed as reduction in tumor weight at 50 mg/kg, po administered once daily for 16 days measured post-last dose; type: functional, organism-based
Procedure, shortened: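 Female nude mice bearing subcutaneous xenografts (8 per group) received vehicle or 50 mg/kg p.o. once daily for 16 days. Excised tumors weighed and compared with control group.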

[3] = Effect on Ras/Raf/MEK/ERK signaling in human MKN74 cells assessed as change in MEK1/2 phosphorylation at S217/221 residue at 0.5 uM measured up to 24 hrs by Western blot analysis; type: cell-based
Procedure, shortened: (§1)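 MKN-74 cells exposed to 0.5 μM for 0, 6, 12 and 24 h. Ras, Raf, p-MEK1/2, MEK1/2, p-JNK, JNK, p-p38 and p38 immunoblotted, with GAPDH as loading control.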

[4] = biological target: Mitogen-activated protein kinase 7 (Homo sapiens) (UniProt Q13164); test: Inhibition of ERK5 in human MKN74 cells harboring siRNA assessed as reduction in ERK5 phosphorylation at 0.5 uM by immunofluorescence assay; type: cell-based
Procedure, shortened: (§2)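 ERK1/2-specific or negative-control siRNA was transfected into MKN-74 cells for the indicated times, followed by compound at 0.5 μM. p-ERK1/2 and p-ERK5 puncta were detected by immunocytochemistry.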

[5] = AUC (0 to infinity) in Sprague-Dawley rat at 10 mg/kg, po by LC-MS analysis; type: ADME, organism-based; parameters: dose 10 mg/kg, route oral, time infinity; details: in vivo
Procedure, shortened: (§3)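 Rats, two groups of 3; single i.v. dose 1 mg/kg or oral dose 10 mg/kg. Plasma concentration-time profiles used to derive T1/2, Tmax, Cmax, AUC0-t, AUC0-∞ and oral bioavailability. Data from triplicate testing, ± standard deviation.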

[6] = AUC (0 to infinity) in Sprague-Dawley rat at 1 mg/kg, iv by LC-MS analysis; type: ADME, organism-based; parameters: dose 1 mg/kg, route intravenous, time infinity; details: in vivo; procedure, shortened: as §3
[7] = system: HL-60; test: Antiproliferative activity against human HL60 cells assessed as reduction in cell viability measured after 24 hrs; type: functional, cell-based; details: HL-60, 24 h
[8] = system: Mus musculus; test: In vivo inhibition of ERK1/2 in BALB/c mouse xenografted with human MKN74 cells assessed as reduction in ERK1/2 phosphorylation at 50 mg/kg, po administered once daily for 16 days measured post-last dose by Western blot analysis; type: functional, organism-based
Procedure, shortened: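 Two individual tumors excised from xenograft mice were lysed. ERK1/2, p-ERK1/2, ERK5 and p-ERK5 detected by western blot.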

[9] = Effect on Ras/Raf/MEK/ERK signaling in human MKN74 cells assessed as change in p38 expression at 0.5 uM measured up to 24 hrs by Western blot analysis; type: cell-based; procedure, shortened: as §1
[10] = Effect on Ras/Raf/MEK/ERK signaling in human MKN74 cells assessed as change in JNK expression at 0.5 uM measured up to 24 hrs by Western blot analysis; type: cell-based; procedure, shortened: as §1
[11] = system: HL-60; test: Induction of autophagy in human HL60 cells; type: functional, cell-based
[12] = Tmax in Sprague-Dawley rat at 1 mg/kg, iv by LC-MS analysis; type: ADME, organism-based; details: in vivo
Procedure, shortened: (§4)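 Two groups of rats (3 per group) received a single dose, either 1 mg/kg i.v. or 10 mg/kg p.o. Plasma concentrations were followed to derive Tmax, Cmax, T1/2, AUC and F. Data are from triple testing (± standard deviation).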

[13] = system: HL-60; test: Induction of cytoplasmic vacuolization in human HL60 cells; type: functional, cell-based
[14] = biological target: T1, Mitogen-activated protein kinase; ERK1/ERK2 (Homo sapiens) (UniProt P27361+P28482); test: Inhibition of ERK1/2 in human MKN74 cells assessed as reduction in RSK phosphorylation at T359/S363 residue at 0.5 uM measured up to 24 hrs by Western blot analysis; type: cell-based
[15] = system: MKN-74; test: Antitumor activity against human MKN74 cells xenografted in BALB/c mouse assessed as reduction in tumor volume at 50 mg/kg, po administered once daily for 16 days measured every 3 days during compound dosing; type: functional, organism-based
Procedure, shortened: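 Female nude mice bearing subcutaneous HL-60, MKN-74 or HeLa xenografts, 8 per group. Dosing was vehicle control or 50 mg/kg p.o. once daily for 16 days. Tumor volume followed over time, mean ± SEM.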

[16] = system: MKN-74; test: Cytotoxicity against human MKN74 cells harboring siRNA assessed as reduction in cell viability at 0.5 uM by MTT assay; type: functional, cell-based
Procedure, shortened: (§5)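 MKN-74 cells transfected with ATG5-specific or negative-control siRNA for the indicated times, then treated with 0.5 μM. Viability read by MTT assay.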

[17] = biological target: Mitogen-activated protein kinase 7 (Homo sapiens) (UniProt Q13164); test: Inhibition of ERK5 in human MKN74 cells harboring ERK1/2 siRNA assessed as reduction in ERK5 phosphorylation at 0.5 uM by immunofluorescence assay; type: cell-based; procedure, shortened: as §2
[18] = Oral bioavailability in Sprague-Dawley rat at 10 mg/kg by LC-MS analysis; type: ADME, organism-based; details: in vivo; procedure, shortened: as §4
[19] = system: MKN-74; test: Induction of autophagy in human MKN74 cells harboring ATG5 siRNA assessed as increase in p62 degradation at 0.5 uM by Western blot analysis; type: functional, cell-based
Procedure, shortened: (§6)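 MKN-74 cells transfected with ATG5 or negative-control siRNA for the indicated times, then 0.5 μM. ATG5, LC3 and p62 immunoblotted, with GAPDH loading control.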

[20] = system: MKN-74; test: Antiproliferative activity against human MKN74 cells assessed as reduction in cell viability measured after 24 hrs; type: functional, cell-based; details: MKN-74, 24 h
[21] = system: MKN-74; test: Cytotoxicity against human MKN74 cells harboring ATG5 siRNA assessed as reduction in cell viability at 0.5 uM by MTT assay; type: functional, cell-based; procedure, shortened: as §5
[22] = Half life in Sprague-Dawley rat at 1 mg/kg, iv by LC-MS analysis; type: ADME, organism-based; details: in vivo; procedure, shortened: as §3
[23] = biological target: Mitogen-activated protein kinase 1 (Homo sapiens) (UniProt P28482); test: Inhibition of ERK2 (unknown origin) at 1 uM by Z'-Lyte assay relative to control
[24] = biological target: T1, Mitogen-activated protein kinase; ERK1/ERK2 (Homo sapiens); test: Inhibition of ERK1/2 in human MKN74 cells assessed as reduction in ERK1/2 phosphorylation at T202/Y204 residue at 0.5 uM measured up to 24 hrs by Western blot analysis; type: cell-based
[25] = system: MKN-74; test: Induction of autophagy in human MKN74 cells harboring ATG5 siRNA assessed as increase in LC3-2 expression at 0.5 uM by Western blot analysis; type: functional, cell-based; procedure, shortened: as §6
[26] = biological target: Mitogen-activated protein kinase 3 (Homo sapiens) (UniProt P27361); test: Inhibition of wild-type human full length ERK1 (M1 to P379 residues) expressed in bacterial expression system at 1 uM by Kinomescan method relative to control
Procedure, shortened: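 KINOMEscan binding assays over a 100-kinase panel, with test compound at 1 μM. Results are given as % inhibition.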

[27] = system: MKN-74; test: Induction of autophagy in human MKN74 cells assessed as increase in p62 degradation at 0.5 uM measured up to 24 hrs by Western blot analysis; type: functional, cell-based
Procedure, shortened: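 MKN-74 cells treated with 0.5 μM; LC3 (LC3-II) and p62 levels analyzed by immunoblotting.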

T1 sequence (P27361 whole entry, looked up): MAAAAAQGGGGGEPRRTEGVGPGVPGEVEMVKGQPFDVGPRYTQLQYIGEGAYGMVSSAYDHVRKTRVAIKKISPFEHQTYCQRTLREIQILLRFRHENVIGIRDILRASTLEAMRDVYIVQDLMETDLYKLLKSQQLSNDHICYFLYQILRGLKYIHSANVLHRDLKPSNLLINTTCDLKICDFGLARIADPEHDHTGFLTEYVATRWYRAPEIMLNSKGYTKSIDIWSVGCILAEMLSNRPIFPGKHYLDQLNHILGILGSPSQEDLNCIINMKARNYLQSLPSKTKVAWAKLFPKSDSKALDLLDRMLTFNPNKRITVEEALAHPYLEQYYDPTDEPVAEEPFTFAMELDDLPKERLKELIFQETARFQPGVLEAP
T1 sequence (P28482 whole entry, looked up): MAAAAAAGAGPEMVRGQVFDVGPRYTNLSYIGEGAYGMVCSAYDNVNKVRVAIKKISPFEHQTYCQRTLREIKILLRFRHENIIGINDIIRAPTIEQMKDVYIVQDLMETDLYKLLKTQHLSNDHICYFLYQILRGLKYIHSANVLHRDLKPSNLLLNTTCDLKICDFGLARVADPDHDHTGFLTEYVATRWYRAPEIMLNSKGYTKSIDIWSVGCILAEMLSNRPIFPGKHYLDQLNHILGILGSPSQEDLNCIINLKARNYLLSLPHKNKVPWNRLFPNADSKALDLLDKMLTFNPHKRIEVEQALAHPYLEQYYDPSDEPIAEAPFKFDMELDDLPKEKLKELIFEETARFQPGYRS
Mitogen-activated protein kinase 7 (Homo sapiens), sequence (Q13164 2-816 limits assumed): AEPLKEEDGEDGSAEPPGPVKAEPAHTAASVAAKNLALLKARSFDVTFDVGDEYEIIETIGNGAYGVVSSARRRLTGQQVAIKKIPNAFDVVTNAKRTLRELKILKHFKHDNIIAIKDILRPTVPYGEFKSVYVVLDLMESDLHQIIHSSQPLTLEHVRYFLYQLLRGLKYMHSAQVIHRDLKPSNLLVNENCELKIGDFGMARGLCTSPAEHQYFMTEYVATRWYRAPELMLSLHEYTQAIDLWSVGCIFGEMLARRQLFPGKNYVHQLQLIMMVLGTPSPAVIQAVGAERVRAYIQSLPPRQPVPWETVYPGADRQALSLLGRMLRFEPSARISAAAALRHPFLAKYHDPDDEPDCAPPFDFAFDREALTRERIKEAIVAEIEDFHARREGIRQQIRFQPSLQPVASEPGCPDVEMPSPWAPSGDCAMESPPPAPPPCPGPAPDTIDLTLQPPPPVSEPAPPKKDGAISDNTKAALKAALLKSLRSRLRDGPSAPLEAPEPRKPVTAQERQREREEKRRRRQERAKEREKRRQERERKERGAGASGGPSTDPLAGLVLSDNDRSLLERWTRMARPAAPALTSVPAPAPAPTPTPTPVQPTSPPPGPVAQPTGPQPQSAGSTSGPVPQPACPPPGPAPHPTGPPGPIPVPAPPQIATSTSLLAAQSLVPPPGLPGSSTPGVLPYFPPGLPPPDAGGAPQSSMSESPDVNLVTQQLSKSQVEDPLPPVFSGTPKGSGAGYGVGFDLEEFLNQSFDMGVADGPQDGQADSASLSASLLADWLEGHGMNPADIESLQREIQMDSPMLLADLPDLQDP
Mitogen-activated protein kinase 1 (Homo sapiens), sequence (P28482 whole entry): as the sequence (P28482 whole entry, looked up) above
Mitogen-activated protein kinase 3 (Homo sapiens), sequence (P27361 whole entry, the tested form may be a part): as the sequence (P27361 whole entry, looked up) above

Compound: NC(=O)c1c(NC(=O)c2ccccc2Cl)sc2c1CCN(C(=S)Nc1ccccc1Cl)C2
- Activity [1]: Active
- Activity [2]: Active
- Activity [3]: inactive
- inhibition [4]: Active
- AUC(0-inf) [5]: 5180 ng·h/mL
- AUC(0-inf) [6]: 1840 ng·h/mL
- IC50 [7]: 1260 nM
- inhibition [8]: Active
- Activity [9]: inactive
- Activity [10]: inactive
- Activity [11]: inactive
- Tmax [12]: 4.8 min
- Activity [13]: inactive
- inhibition [14]: inactive
- Activity [15]: Active
- Activity [16]: Active
- inhibition [17]: Active
- bioavailability [18]: 27.6%
- Activity [19]: inactive
- IC50 [20]: 2550 nM
- Activity [21]: inactive
- half-life [22]: 57 min
- inhibition [23]: 92.7%
- inhibition [24]: Active
- Activity [25]: inactive
- inhibition [26]: 94%
- Activity [27]: Active
